From PubChem BioAssay
An excerpt weighted towards active compounds, which were near 2.2% of everything screened.
Tn6 DDE FP: inhibitors of Tn6 peptide binding to human fibrin DD(E) | AID 720509 | P02675 | 370,000 tested, 0.21% active | Fibrin DD(E) TRITC-Tn6 fluorescence polarization displacement | inhibition, % at 8.3 µM;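 active means inhibition above a per-campaign cutoff: mean of compounds within control limits plus 3 SD, cut at about 15% in these data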;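 further: 0% = median of all compound wells on the plate and 100% = blocking peptide control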
MT1-MMP act inh: inhibitors of human MT1-MMP activation; P50281; HT1080 RFP-PRO-GFP cells, GFP/RFP ratio fluorescence, overnight; percent of plate control window, DMSO zero; GFP/RFP ratio change, % at 20 µM; 360,000 tested, 0.061% active; AID 651647;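 active means GFP/RFP ratio change of at least 30% with cell ATP level not reduced by more than half and red fluorescence within 50% of control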
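Assay system: HT1080 RFP-PRO-GFP cells | Dosing: 20 µM single dose, 1% DMSO | Incubation: Cells overnight before dosing, compound overnight, 37 °C, 5% CO2 | Evaluation: GFP/RFP fluorescence ratio | Control set: DMSO-only wells and HT1080 RFP-L50D-GFP cell wells as references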
Neddyl block: blocks human cullin neddylation; TR-FRET cullin neddylation, biochemical; calls only at 25 µM; 360,000 tested, 0.58% active; P61081+Q13564; in the data active means inhibition above about 36%
SKN-1 block: inhibitors of C. elegans SKN-1. C. elegans VP596 Pgst-4::GFP/RFP ratio, acrylamide-induced, 24 h. inhibition, % at 21.8 µM. 360,000 tested, 0.49% active;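 active means interference check ratio from 0.5 to 1.5 plus GFP to RFP signal ratio inhibition reaching or exceeding a fixed threshold, cut at about 30% in these data, passing the limit was not always enough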
DDE Tn7 FP inh: DD(E)-Tn7 binding inhibition, primary FP screen; P02675; FP displacement of FITC-Tn7 peptide from fibrin DD(E); 0% = median of compound wells per plate; inhibition, % at 8.3 µM; 370,000 tested, 0.13% active;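 active means inhibition above the mean of compounds falling within the control limits plus 3 SD of them, cut at about 14% in these data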;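 further: 0% = plate median of compound wells and 100% = 10 µM Aha-Tn7 peptide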
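Test system – human fibrin DD(E) · Times – 10 min preincubation, 3 h with tracer, room temperature · Detection – fluorescence polarization of the labelled Tn7 tracer · Measure – percent inhibition normalized to high-control wells · Benchmarks – high control wells with 10 µM unlabelled Aha-Tn7 peptide (full inhibition) · Repeats – singlicate testing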
proKLK7 act: activators of human kallikrein-7 zymogen | 370,000 tested, 0.9% active | AID 652039 | activation, % at 7 µM | purified proKLK7, EDANS-DABCYL substrate fluorescence; 100% is mature enzyme control, 0% vehicle | P49862;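 active means activation above the mean of all tested compounds plus 3 SD, computed per campaign excluding outliers beyond control limits, cut at about 13% in these data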
Target sequence (P49862 whole entry, looked up): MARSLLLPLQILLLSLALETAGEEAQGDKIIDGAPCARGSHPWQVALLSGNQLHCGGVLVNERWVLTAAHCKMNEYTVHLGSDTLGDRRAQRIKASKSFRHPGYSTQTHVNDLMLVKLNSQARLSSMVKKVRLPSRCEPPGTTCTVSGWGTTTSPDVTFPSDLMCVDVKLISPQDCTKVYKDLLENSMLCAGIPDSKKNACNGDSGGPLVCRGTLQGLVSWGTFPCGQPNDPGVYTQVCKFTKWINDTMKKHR
DDE Tn6 FP ctr: DD(E)-Tn6 binding inhibition, counter-screen; AID 720621; Fibrin DD(E), TRITC-Tn6 fluorescence polarization displacement; 0% = median of compound wells, not DMSO; shares compounds with Tn6 DDE FP; 680 tested, 2% active; inhibition, % at 8.3 µM;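 active means inhibition above the mean of test compounds lying between the control limits plus 3 SD of those, cut at about 14% in these data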;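 further: 0% = median of compound wells and 100% = wells with Aha-Tn7 blocking peptide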
Tn6 DDE conf: confirmation of inhibitors of Tn6 binding to human fibrin DD(E); shares compounds with Tn6 DDE FP; FP displacement of TRITC-Tn6 peptide from DD(E); 0% = per-plate median of test wells; inhibition, % at 8.3 µM; 680 tested, 10% active;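 active means inhibition above the mean of compounds lying within the control limits plus 3 SD, cut at about 16% in these data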;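 further: 100% = high control wells holding a competing inhibitor peptide at 10 µM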
* marks the source's active call; other numbers are inactive results; i = inactive; . = no result shown.

SMILES	Tn6 DDE FP	MT1-MMP act inh	Neddyl block	SKN-1 block	DDE Tn7 FP inh	proKLK7 act	DDE Tn6 FP ctr	Tn6 DDE conf
COc1ccc(NC(=O)Cn2cnc3c(cnn3-c3ccc(C)c(C)c3)c2=O)c(OC)c1	15.9*	1.0	i	7.5	1.7	-0.3	5.7	-8.3
COc1cccc(NC(=O)C(OC(=O)c2ccccc2NS(=O)(=O)c2cccs2)c2ccccc2)c1 (stereo not drawn)	-11.2	-0.2	i	0.9	-1.0	-9.7	.	.
Cc1cc2cc(CNC(=O)c3cccc([N+](=O)[O-])c3)ccc2n1C	53.4*	-1.0	i	47.0*	5.8	-0.2	-3.5	-6.9
NS(=O)(=O)c1ccc(Nc2ccc3cc(S(=O)(=O)N4CCCCC4)ccc3n2)cc1	36.1*	3.5	.	9.8	-6.7	3.8	5.3	-21.0
O=C1CCCC(O)=C1N=Nc1c(Cl)cc(C(F)(F)F)cc1Cl	43.2*	58.7	i	-3.6	0.5	0.2	-2.5	-8.7
COc1ccc(C(=O)N2CCN(C3CCN(Cc4ccccc4)CC3)CC2)cc1OC	13.2	3.1	i	3.5	1.5	-0.5	.	.
CCn1ccc(=N)cc1	19.9*	-1.6	i	7.0	4.8	0.3	3.3	-7.6
CCN(CC)CCCNc1ccc(-c2nnc(-c3ccc(OCC(C)C)cc3)o2)cn1	-0.4	.	.	-18.0	3.3	-8.2	.	.
CC(=O)N1CCN=C1SCc1ccc(Br)cc1	20.0*	3.3	i	20.5	8.2	-0.5	3.2	1.9
O=C(NC(=S)NCCO)c1cn(-c2ccccc2)nc1-c1ccccc1	3.7	0.5	i	7.9	-1.4	0.5	.	.
COC(=O)[C@]12C[C@H](CC(=O)NCc3ccc(OC)c(OC)c3)C(=O)N(CCc3ccc(OC)c(OC)c3)C1=C[C@H](COCc1ccccc1)O[C@@H]2C	15.3*	.	.	.	2.3	0.3	-5.2	-10.2
CC(C)c1ccc(-n2nc3ccc(N)cc3n2)cc1	0.9	-10.7	.	-3.8	-1.6	-2.1	.	.
COc1ccc(CNC(=O)c2cc3c(=O)n4cccc(C)c4nc3n(CC3CCCO3)c2=N)cc1 (stereo not drawn)	-5.0	4.2	i	3.4	0.1	-0.9	.	.
COc1cccc2cc(-c3cn4ccc(C)cc4n3)c(=O)oc12	5.4	-0.7	i	7.2	1.9	0.1	.	.
Cc1ccc(N2C(=O)[C@@H]3[C@H](C2=O)C2c4ccccc4C=NN2[C@@H]3C(=O)c2ccc(Cl)cc2)cc1 (stereo partly drawn)	-4.6	-10.8	i	7.5	3.1	0.1	.	.
CCC(=O)Nc1cc(OC)c(NC(=S)Nc2ccccc2CC)cc1OC	74.0*	2.7	i	3.2	1.2	0.0	3.9	-7.0
CC(C)c1ccc(CNc2nnnn2C)cc1	19.2*	3.4	i	1.4	3.5	-0.4	0.3	0.2
COc1ccccc1N1CCN(/N=C/c2ccc(C(=O)O)cc2)CC1	16.6*	2.4	i	30.2	-6.0	0.1	-3.0	-7.7
Cc1cc(NC(=O)COC(=O)c2ccc([N+](=O)[O-])cc2Cl)no1	98.2*	-4.4	i	7.6	-4.1	0.6	-5.2	-7.5
Cn1c(CCN2CCN(c3ccc(F)cc3)CC2)nc2cc(NC(=O)c3ccco3)ccc21	-1.8	0.2	i	12.2	-3.3	-0.1	.	.
COc1ccc(C(=O)c2ccsc2N)cc1	19.3*	-5.9	i	68.9	3.5	-0.1	-6.1	-8.4
COc1cc(CCC(=O)OCC(=O)c2ccc[nH]2)cc(OC)c1OC	-3.7	0.7	i	12.8	13.6	0.1	.	.
Cc1ccc(-n2nc(C)c3c(C)c(CCC(=O)NCC4CCCO4)c(=O)n(C)c32)cc1 (stereo not drawn)	0.0	-6.1	i	2.8	1.6	-0.2	.	.
Cc1ccc(C(=O)n2cnc3ccccc32)cc1C	15.9*	-0.9	i	8.2	-0.1	-0.4	3.9	3.1
